{
  "source": "PubChem BioAssay AID651945",
  "about": "(The Scripps Research Institute Molecular Screening Center, 2012)",
  "biological_target": "Heat shock 70 kDa protein 1A (Homo sapiens) (UniProt P0DMV8)",
  "sequence (P0DMV8 whole entry, looked up)": "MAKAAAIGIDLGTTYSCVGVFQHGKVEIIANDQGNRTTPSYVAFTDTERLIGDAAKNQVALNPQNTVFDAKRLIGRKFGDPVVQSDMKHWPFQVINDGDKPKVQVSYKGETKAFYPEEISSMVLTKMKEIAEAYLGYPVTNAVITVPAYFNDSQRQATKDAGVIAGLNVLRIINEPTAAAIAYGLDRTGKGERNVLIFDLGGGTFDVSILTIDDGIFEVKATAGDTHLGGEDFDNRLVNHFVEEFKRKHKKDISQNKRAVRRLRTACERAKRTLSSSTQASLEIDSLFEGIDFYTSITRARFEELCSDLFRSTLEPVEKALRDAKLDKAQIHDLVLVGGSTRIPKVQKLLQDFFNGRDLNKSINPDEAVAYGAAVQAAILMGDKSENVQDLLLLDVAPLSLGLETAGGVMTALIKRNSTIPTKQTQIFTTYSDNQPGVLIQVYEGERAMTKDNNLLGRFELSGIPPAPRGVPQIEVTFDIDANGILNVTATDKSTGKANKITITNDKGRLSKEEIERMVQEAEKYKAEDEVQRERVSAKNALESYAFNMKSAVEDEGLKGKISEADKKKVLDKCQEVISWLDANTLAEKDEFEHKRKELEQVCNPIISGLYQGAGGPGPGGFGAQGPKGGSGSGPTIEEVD",
  "test": "Hsp70 gene expression change – cell-based, fluorescence, HeLa, orthogonal assay, late-stage follow-up (AID 651945)",
  "details": "HeLa Hsp70 mRNA, qRT-PCR, 4 h; at 10 µM; active compounds read high",
  "summary_of_the_method": "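Material: HeLa cells; control set: DMSO vehicle baseline; medium: HEPES-buffered DMEM, 10% FBS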",
  "data": [
    {"smiles": "COc1ccc(/C=C/C=C2C(=O)NC(=O)NC2=O)cc1", "values": [
      {"measurement": "fold change", "result": 2.4}
    ]}
  ]
}
